Shown are actives, neighbours in structure and some others; about 1.9% of the full set was active somewhere.
VIM-2 inh: blocks Pseudomonas aeruginosa VIM-2 metallo-beta-lactamase | inhibition, % at 5.6 µM | purified VIM-2, nitrocefin hydrolysis, epi-absorbance fluorescence | AID 1527 | 290,000 compounds, 0.89% hits;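 active = inhibition above the mean of all tested compounds plus 3 SD, cutoff set per screening run, cut at about 7.5% in these data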;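 also: red hydrolysis product quenches plate fluorescence so inhibitors raise well fluorescence; 0% = enzyme with DMSO and 100% = DMSO without enzyme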
T cell HTS: modulates CD8 T cell binding to vesicles | 2C CD8+ T cell-vesicle binding, flow cytometry; active compounds read low | response (vesicle binding), % at 7 µM | 330,000 compounds, 0.068% hits;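 active = response, share of CD8 T cells binding vesicles, and their 90th percentile fluorescence all below set limits, cut at about 80% in these data, passing the limit was not always enough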;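 also: values below 100% mean blocked vesicle binding to the CD8+ T cells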
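System: murine 2C transgenic CD8+ T lymphocytes; also added: QL9-loaded Drosophila micro-vesicles; times: binding 1.5 h at 37 °C; measured by: flow cytometry, PE anti-B7-1 (FL2) versus Alexa647 anti-CD8 (FL8), PFA-fixed; control set: Peptide-free naked vesicles (low) and QL9 vesicles with 0.7% DMSO vehicle (high)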
Fh CTSL1 inh: cathepsin L1 inhibition, PFM18AAP counter-screen; recombinant F. hepatica cathepsin L1, Z-Leu-Arg-MCA fluorescence; inhibition, % at 5.96 µM; 300,000 compounds, 0.49% hits;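 active = inhibition above the mean of all tested compounds plus 3 SD, set per screening campaign, cut at about 17% in these data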;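 also: 0% = plate median of test compound wells and 100% = 1 µM Z-Phe-Ala-diazomethylketone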
IMP-1 inh-1: inhibitors of Pseudomonas aeruginosa IMP-1 metallo-beta-lactamase | inhibition, % at 5.6 µM | purified IMP-1, nitrocefin hydrolysis, epi-absorbance fluorescence | AID 1556 | 290,000 compounds, 0.45% hits;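 active = inhibition above the mean plus 3 SD of all compounds in the same screening run, cut at about 4.5% in these data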;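 also: 0% = IMP-1 with DMSO and 100% = DMSO wells lacking enzyme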
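Material – recombinant IMP-1 enzyme, purified · Amount – IMP-1 0.2 nM before substrate addition · Medium – HEPES buffer pH 7.1 with ZnSO4 and Brij 35 · Timing – 25 °C, 15 min preincubation, 25 min reaction · Measured by – plate fluorescence quenching by hydrolysis product, ex 480/em 530 nm · Read-out – percent enzyme inhibition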
UBC9 SUMO inh: blocks human SUMOylation mediated by UBC9. P63279. HTRF SUMOylation assay, SAE1/SAE2 + UBC9, in vitro. inhibition, % at 35 µM. 290,000 compounds, 0.36% hits; in the data active = inhibition above about 50%, passing the limit was not always enough
Target sequence (P63279 whole entry, looked up): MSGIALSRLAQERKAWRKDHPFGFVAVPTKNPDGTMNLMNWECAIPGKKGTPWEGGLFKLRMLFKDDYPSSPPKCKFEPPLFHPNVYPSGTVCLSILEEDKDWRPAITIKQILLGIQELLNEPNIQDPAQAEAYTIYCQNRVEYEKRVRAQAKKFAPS
p-CIP stab down: p/CIP protein destabilization | Q05BA5 | F442A p/CIP-EGFP cells, EGFP fluorescence, 16 h | decrease of EGFP signal, % at 10 µM | 290,000 compounds, 0.01% hits | AID 1984;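 active = EGFP signal decrease of at least 30% at 10 µM or well 3 SD below plate mean, unless failing retest; inactive = the rest, including hits failing retest or dose response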
IMP-1 inh-2: selectivity counter-screen for VIM-2 inhibitors: IMP-1 metallo-beta-lactamase inhibitors. shares compounds with VIM-2 inh. purified IMP-1, nitrocefin hydrolysis, epi-absorbance fluorescence. inhibition, % at 5.6 µM. 1,300 tested, under 10 active. AID 1856; call rule not given here;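 also: 0% = enzyme with vehicle and 100% = vehicle without enzyme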
VIM-2 FRET inh: VIM-2 FRET inhibition, artifact counter-screen. shares compounds with VIM-2 inh. purified VIM-2, CCF2 FRET substrate hydrolysis. inhibition, % at 5.6 µM. 1,300 compounds, 23% hits. AID 1857;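 active = inhibition above the mean of all tested compounds plus 3 SD, cut at about 19% in these data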;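 also: 0% = VIM-2 plus DMSO and 100% = no enzyme wells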
TEM-1 inh: TEM-1 inhibition, counter-screen for VIM-2 inhibitors | shares compounds with VIM-2 inh | Purified TEM-1, nitrocefin hydrolysis, epi-absorbance fluorescence | inhibition, % at 5.6 µM | 1,300 compounds, 3% hits | AID 1866;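 active = inhibition above that campaign's mean inhibition plus 3 SD, cut at about 0.46% in these data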;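 also: 0% = TEM-1 with DMSO and 100% = TEM-1 with 100 µM potassium clavulanate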
Target sequence (P62593 whole entry, looked up): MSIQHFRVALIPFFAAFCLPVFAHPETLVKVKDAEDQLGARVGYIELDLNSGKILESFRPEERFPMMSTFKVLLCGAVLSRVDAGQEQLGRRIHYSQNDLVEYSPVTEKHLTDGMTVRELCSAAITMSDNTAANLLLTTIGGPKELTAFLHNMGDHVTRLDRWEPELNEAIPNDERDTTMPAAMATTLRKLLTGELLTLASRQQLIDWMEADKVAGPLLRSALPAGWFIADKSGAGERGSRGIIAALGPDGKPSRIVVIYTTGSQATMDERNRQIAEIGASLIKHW
VIM-2 inh conf: confirmation of P. aeruginosa VIM-2 metallo-beta-lactamase inhibitors | inhibition, % at 5.6 µM | 1,300 compounds, 96% hits | shares compounds with VIM-2 inh | purified VIM-2, nitrocefin hydrolysis, epi-absorbance;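 active = inhibition of the VIM-2 beta-lactamase enzyme above about 11% from the earlier first-round screen, limit read from the data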;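 also: 0% = VIM-2 with DMSO and 100% = buffer wells without enzyme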
Active calls of the source: *; i = inactive; / = no result shown.

SMILES	VIM-2 inh	T cell HTS	Fh CTSL1 inh	IMP-1 inh-1	UBC9 SUMO inh	p-CIP stab down	IMP-1 inh-2	VIM-2 FRET inh	TEM-1 inh	VIM-2 inh conf
c1ccc(COc2cccc(CN3CCc4ccccc4C3)c2)cc1	-1	178	0	2	-8	3	/	/	/	/
COc1cc(-c2ccc3c(=O)c4ccccc4sc3c2)cc(OC)c1OC	/	i	/	/	/	/	/	/	/	/
COc1cnc(-c2ccccn2)nc1N(C)c1ccccc1	37*	430	2	-5	7	-9	-4	-35	-3	47*
CCOc1cc(/C=N/n2cnnc2)ccc1OC(=O)c1cccc([N+](=O)[O-])c1	13*	879	9	1	17	6	-4	-1	-4	14*
c1ccc(CNc2c3ccccc3nc3ccccc23)cc1	22*	209	-2	-2	-2	-13	-3	1	-5	32*
O=C(O)C1CC(=O)N(CCc2ccc(F)cc2)C1 (stereo not given)	1	163	2	2	-1	-2	/	/	/	/
C=CCn1c(NC(=O)c2ccccc2Cl)c(C#N)c2nc3ccccc3nc21	0	123	-9	-5	/	4	/	/	/	/
Cc1ccccc1NC(=O)c1ccc2nc(N3CCOCC3)sc2c1	0	587	-1	-4	10	-3	/	/	/	/
Cc1cccc(-n2c(CCn3nc(C)c([N+](=O)[O-])c3C)n[nH]c2=S)c1	17*	187	3	-5	5	-5	-4	46*	-7	30*
O=C(C1=C(O)C(=O)N(Cc2cccnc2)C1c1ccccn1)c1cccs1 (stereo not given)	16*	263	1	-4	16	3	-3	41*	-5	32*
C[C@H](N)c1nnc(SCC(N)=O)o1	-5	341	2	-3	5	-1	/	/	/	/
O=C(O)CC/C(=C\c1ccc(N2CCCC2)c([N+](=O)[O-])c1)c1nc2ccccc2s1	2	562	1	-2	31	0	/	/	/	/
Brc1ccc(-c2ccc(CNCc3ccccn3)o2)cc1	39*	187	0	0	-8	-2	-4	-15	-6	50*
O=C(O)C(c1ccccc1)N1C(=O)c2cccc3cccc(c23)C1=O (stereo not given)	20*	249	3	4	3	-7	3	39*	-7	27*
Cc1oc2c(C)c3oc(=O)c(CCC(=O)O)c(C)c3cc2c1-c1ccccc1	7	284	2	0	-62	6	/	/	/	/
CCCNS(=O)(=O)c1ccc(OCC(=O)OC)cc1	-1	178	-1	-3	-16	-7	/	/	/	/
CCc1ccc(/C=N/Nc2ncnc3nc[nH]c23)cc1	15*	428	5	-3	25	-9	-3	-15	-1	43*
CCOc1ccc(CCNC(=O)COC(=O)Cn2nc(C)c([N+](=O)[O-])c2C)cc1OCC	/	256	-1	/	/	/	/	/	/	/
O=C(O)c1ccccc1/C=N/n1c(C2CCCCC2)n[nH]c1=S	15*	298	-1	-2	17	-12	-2	32*	-6	21*
CCOc1ccc(S(=O)(=O)NN=C2CCN(C(C)=O)CC2)cc1	-3	138	4	-3	13	-5	/	/	/	/
CC(Oc1ccc2c3c(c(=O)oc2c1)CCCC3)C(=O)NCc1ccncc1 (stereo not given)	25*	114	6	1	6	-12	-2	-1	-4	38*
